The source made the active and inactive calls.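 How the source made its calls: active means fitted curve reaches a 35% growth drop -35 below twice the top tested dose; inactive means activity in the wrong direction, or the rest.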
Test system: P. aeruginosa PAK mexAB-oprM, EDDHA, OD600 growth, 28 h
Test: growth delay of efflux-deficient P. aeruginosa under iron chelation, dose response, PAK mexAB-OprM pump mutant, OD600, dry powder, set 2 (AID 624104)
Conditions: not given
Procedure, shortened: (§1)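 Material: Diluted overnight bacterial culture | Compound dosing: Pin-transferred compound series, final 100 µM down to 15 nM | Times: 28 h at 30 °C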

Going from N#CC(c1ccc(F)cc1)c1cccc(C(F)(F)F)n1 (configuration not stated) to N#CC(c1ccc(Cl)cc1)c1cccc(C(F)(F)F)n1 (configuration not stated), the AC35 rises from 0.839 µM to 1.45 µM (1.7-fold).

Compared with CN(C)CCCC(C#N)c1ccc(F)cc1 (configuration not stated), CCCCC(C#N)c1ccc(F)cc1 (configuration not stated) is 5.2-fold higher in AC35: 6.4 µM for the first, 33.5 µM for the second.

COCCC(C#N)c1ccc(Cl)cc1 (configuration not stated) and COCCC(C#N)c1ccc(F)cc1 (configuration not stated) are within 1.5-fold of each other in AC35: 40.2 µM for the first, 28.3 µM for the second.

Compared with N#CC(c1ccc(Cl)cc1)c1ccccn1 (configuration not stated), N#CC(c1ccc(Cl)cc1)c1ncccc1Cl (configuration not stated) is 6.2-fold lower in AC35: 5.72 µM for the first, 0.923 µM for the second.

First: CCCCC(C#N)c1ccc(F)cn1 (configuration not stated)
Second: CCCCC(C#N)c1ccc(Cl)cn1 (configuration not stated)
The AC35 of the first is 2.3-fold lower: 18.7 µM for the first, 42.3 µM for the second.

First: N#Cc1cccc(C(C#N)c2ccc(F)cc2)n1 (configuration not stated)
Second: N#CC(c1ccc(F)cc1)c1cccc(Cl)n1 (configuration not stated)
The AC35 of the first is 4.2-fold higher: 8.88 µM for the first, 2.09 µM for the second.

First: N#CC(c1cccc(Cl)n1)c1ccc(Cl)cc1F (configuration not stated)
Second: N#CC(c1cccc(C(F)(F)F)n1)c1ccc(Cl)cc1F (configuration not stated)
The AC35 of the first is 1.6-fold lower: 1.52 µM for the first, 2.45 µM for the second.

Compared with N#CC1c2ccc(Cl)cc2CCc2cccnc21 (configuration not stated), N#CC(c1ccc(Cl)cc1)c1cccc(Cl)n1 (configuration not stated) is 17-fold lower in AC35: 32.8 µM for the first, 1.97 µM for the second.

Compared with COCCOCCC(C#N)c1ccc(F)cc1 (configuration not stated), CCCCC(c1ccc(Cl)cc1)c1nn[nH]n1 (configuration not stated) is 4.8-fold higher in AC35: 5.24 µM for the first, 25.2 µM for the second.

Test system: not listed separately
Test: as above
Conditions: P. aeruginosa PAK mexAB-oprM, EDDHA, OD600 growth, 28 h; at 100 µM (top of the series)
Procedure, shortened: as §1

In the case of CN(C)CCCC(C#N)c1ccc(Cl)cc1 (configuration not stated), the activity change, negative = growth inhibition was -0.114% (inactive).
For COCCOCCC(C#N)c1ccc(Cl)cc1 (configuration not stated), the activity change, negative = growth inhibition was -10% (inactive).
In the case of N#CC(c1ccc(C(F)(F)F)c(Cl)n1)c1ccccc1OC(F)(F)F (configuration not stated), the activity change, negative = growth inhibition was -25.9% (inactive).
With Clc1ccc(C(c2cccc(Cl)n2)c2nn[nH]n2)cc1 (configuration not stated) the activity change, negative = growth inhibition was 11.2% (inactive).

Source: PubChem BioAssay AID624104 (Broad Institute, 2012)
